Bioassay records: PubChem, Broad Institute
Compounds with a hit are over-represented: about 1.3% of the library has one in this group of screens.
RAD52 anneal inh = blocks human RAD52 DNA annealing; P43351; recombinant RAD52 DNA annealing, FRET fluorescence; inhibition, % at 18.7 µM; actives 0.46% (n = 360,000); AID 651710;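 active = every replicate showing at least 50% inhibition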
FN deposition inh = fibronectin deposition inhibition; AH1F fibroblasts, Alexa488-fibronectin deposition fluorescence, overnight; inhibition, % at 12.6 µM; actives 0.086% (n = 350,000);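 active = mean inhibition across replicates of 30% or more, regardless of how many single replicates reach that level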
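Material – AH1F fibroblast monolayer, labelled fibronectin deposition · Reagent – labelled fibronectin 24 nM · Timing – 1 h adhesion, overnight exposure · Measured by – fluorescence at 485 nm excitation, 525 nm emission · Read-out – inhibition of fibronectin deposition signal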
PAX8 reporter = inhibitors of PAX8 transcriptional activity in RMG-I cells | RMG-I TPO-luciferase reporter, SteadyGlo, 24 h | inhibition, % at 12.6 µM | actives 1.2% (n = 360,000) | AID 652154;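 active = mean replicate inhibition at least 60% with every replicate also reaching 60%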;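 note: luciferase light reporting Pax8 driven TPO promoter activity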
RAD54 branch = inhibitors of human RAD54 branch migration | RAD54 Holliday junction branch migration, FAM/BHQ fluorescence | inhibition, % at 10.4 µM | actives 0.14% (n = 360,000) | AID 602329;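 active = mean normalized replicate activity at least 40 and at least half of replicates scoring 40 or more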;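 note: inhibitors cause a drop in the FAM fluorescence signal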
Target sequence (Q92698 whole entry, looked up): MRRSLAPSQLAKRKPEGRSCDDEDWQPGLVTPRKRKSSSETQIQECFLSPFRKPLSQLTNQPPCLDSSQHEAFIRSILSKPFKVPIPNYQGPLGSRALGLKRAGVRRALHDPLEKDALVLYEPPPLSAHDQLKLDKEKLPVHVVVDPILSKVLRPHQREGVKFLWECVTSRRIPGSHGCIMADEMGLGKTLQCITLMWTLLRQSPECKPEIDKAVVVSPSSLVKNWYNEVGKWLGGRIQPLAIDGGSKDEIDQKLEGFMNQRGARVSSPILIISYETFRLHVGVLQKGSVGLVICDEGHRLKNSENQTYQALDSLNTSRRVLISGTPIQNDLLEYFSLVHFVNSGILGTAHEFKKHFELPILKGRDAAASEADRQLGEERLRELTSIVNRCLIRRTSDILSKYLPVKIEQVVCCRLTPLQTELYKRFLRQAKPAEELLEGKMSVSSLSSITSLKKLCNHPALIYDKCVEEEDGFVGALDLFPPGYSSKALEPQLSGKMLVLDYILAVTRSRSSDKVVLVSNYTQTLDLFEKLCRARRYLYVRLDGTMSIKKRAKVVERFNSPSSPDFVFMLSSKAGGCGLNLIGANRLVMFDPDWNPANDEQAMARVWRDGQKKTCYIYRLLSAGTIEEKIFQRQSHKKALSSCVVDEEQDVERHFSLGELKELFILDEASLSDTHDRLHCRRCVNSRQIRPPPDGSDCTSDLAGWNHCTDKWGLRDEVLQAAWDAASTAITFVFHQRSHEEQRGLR
Hits are given with their value; ! = a repeat was not active.

Results for CN(C)CCCN(C(=O)COc1ccc(Cl)cc1)c1nc2c(F)cccc2s1 ?
RAD52 anneal inh: inactive; FN deposition inh: inactive; PAX8 reporter: inactive

Results for C[C@@H]1CN([C@@H](C)CO)C(=O)c2cccc(NC(=O)Nc3ccc(C(F)(F)F)cc3)c2O[C@@H]1CN(C)C(=O)Nc1cccc2ccccc12 ?
RAD52 anneal inh: inactive; FN deposition inh: 35.6; RAD54 branch: inactive

What do the screens show for `COc1ccc(OC)c(Nc2c3ccccc3nc3ccccc23)c1`?
RAD52 anneal inh: inactive; FN deposition inh: inactive; PAX8 reporter: inactive; RAD54 branch: inactive

Results for COC(=O)c1ccc(NC(=O)CSC2=Nc3ccccc3C3CC=NN23)cc1 (centres undefined) ?
RAD54 branch: inactive

Results for COc1ccc(CN(C)C[C@@H]2Oc3ccc(NC(=O)Nc4c(C)noc4C)cc3C(=O)N([C@H](C)CO)C[C@H]2C)cc1 ?
RAD52 anneal inh: inactive; FN deposition inh: inactive; PAX8 reporter: inactive; RAD54 branch: 55.6

What do the screens show for `CC(C)c1c(C(=O)N/N=C/c2ccc3c(c2)OCO3)nnn1-c1nonc1N`?
RAD52 anneal inh: inactive; FN deposition inh: inactive; PAX8 reporter: inactive; RAD54 branch: inactive

What do the screens show for `Cc1ccc(N(NC(=O)C(O)(c2ccccc2)c2ccccc2)C(=O)CCl)cc1`?
FN deposition inh: inactive; PAX8 reporter: 107

Results for N#CC1(NC(=O)Cn2ncc(Cl)c(Cl)c2=O)CCCCC1 ?
RAD52 anneal inh: inactive; PAX8 reporter: 91.5; RAD54 branch: inactive

How did CN(C)CCOC(=O)c1cccc(Br)c1 do in these assays?
RAD54 branch: inactive

Results for COc1ccc2c3c([nH]c2c1)[C@@H](CO)NCC31CCN(C(=O)Nc2ccc(F)cc2)CC1 ?
RAD52 anneal inh: inactive

How did O=C(Nc1cccc(F)c1)N1C[C@@H]2N[C@H](C1)C2c1ccc(-c2ccccc2F)cc1 (some centres undefined) do in these assays?
RAD52 anneal inh: 63.6!; FN deposition inh: inactive; PAX8 reporter: inactive

Results for CCN(CC)C(=O)[C@H]1C[C@H](CC(=O)NCc2cccc(C(F)(F)F)c2)C(=O)N2CCc3c([nH]c4ccc(Cl)cc34)[C@]12C ?
RAD52 anneal inh: inactive; FN deposition inh: inactive; PAX8 reporter: 76.4; RAD54 branch: inactive

What do the screens show for `CC1CCN(S(=O)(=O)c2ccc(NC(=O)CN3C(=O)NC(C)(c4ccccc4)C3=O)cc2)CC1` (centres undefined)?
RAD52 anneal inh: inactive; FN deposition inh: inactive; PAX8 reporter: inactive; RAD54 branch: inactive

How did Cc1cccc(NCc2ccc(O)c3ncccc23)c1C do in these assays?
RAD52 anneal inh: inactive; FN deposition inh: inactive; PAX8 reporter: 98.9

Results for COc1ccc(NC(=O)N2CC(=O)N3[C@@H](CO)[C@@H](c4ccc(/C=C/c5ccccc5)cc4)[C@@H]3C2)cc1 ?
RAD52 anneal inh: inactive; PAX8 reporter: 89

Results for C[C@@H]1CCCCO[C@H](CN(C)C(=O)Nc2ccc(C(F)(F)F)cc2)[C@H](C)CN([C@H](C)CO)C(=O)c2cc(NS(=O)(=O)c3ccccc3)ccc2O1 ?
RAD52 anneal inh: inactive; FN deposition inh: inactive; PAX8 reporter: inactive; RAD54 branch: inactive

Results for NCCCn1c(C(=O)c2cc(Cl)c(N)c(Cl)c2)c2ccc([N+](=O)[O-])cc2[n+]1[O-] ?
RAD52 anneal inh: inactive; FN deposition inh: inactive; PAX8 reporter: 70; RAD54 branch: inactive

How did Oc1ccc(/C=N\Nc2cc(N3CCOCC3)nc(N3CCOCC3)n2)c(O)c1 do in these assays?
RAD52 anneal inh: inactive; FN deposition inh: inactive; PAX8 reporter: 87; RAD54 branch: inactive

How did O=C(Nc1cc(Cl)ccc1F)c1ccc(-n2cncn2)c([N+](=O)[O-])c1 do in these assays?
RAD52 anneal inh: inactive; FN deposition inh: inactive; PAX8 reporter: inactive; RAD54 branch: inactive

What do the screens show for `CN(C)c1ccc(N=Nc2nc3ccccc3n2C)cc1`?
RAD52 anneal inh: inactive; FN deposition inh: inactive; PAX8 reporter: 90; RAD54 branch: inactive

How did NCCCC[C@H]1CNC(=O)C(=O)N1CCCCC1CCCCC1 do in these assays?
RAD52 anneal inh: inactive; FN deposition inh: inactive; PAX8 reporter: inactive; RAD54 branch: inactive

What do the screens show for `O=C(Nc1cc(F)ccc1F)N1CCCCN2[C@H](C1)[C@H](c1ccc(C3=CCCCC3)cc1)[C@@H]2CO`?
RAD52 anneal inh: inactive; FN deposition inh: inactive; PAX8 reporter: inactive; RAD54 branch: inactive

What do the screens show for `CN(C(=O)COC(=O)C1CCN(S(=O)(=O)c2c(Cl)cccc2Cl)CC1)C1CCS(=O)(=O)C1` (centres undefined)?
RAD52 anneal inh: inactive; FN deposition inh: inactive; PAX8 reporter: 113; RAD54 branch: inactive

Results for CC(=O)NC1CC2CCCC(C1)N2C(=O)Nc1ccccc1 (centres undefined) ?
FN deposition inh: inactive; PAX8 reporter: inactive; RAD54 branch: inactive

What do the screens show for `COc1ccc2c(c1)CCc1c(C(=O)NCc3ccc(Cl)cc3)noc1-2`?
FN deposition inh: inactive; PAX8 reporter: inactive

What do the screens show for `O=C(C1CCC1)N1C[C@@H]2N[C@H](C1)C2c1ccc(-c2cccc(F)c2)cc1` (some centres undefined)?
RAD52 anneal inh: inactive; FN deposition inh: inactive

What do the screens show for `CC1CCN(CCc2nc3cc(NS(=O)(=O)c4ccccc4)ccc3n2C)CC1`?
FN deposition inh: inactive; PAX8 reporter: 93.1

How did CC1(C)CCN2CCC(C)(C)c3c(O)ccc1c32 do in these assays?
RAD52 anneal inh: inactive; FN deposition inh: inactive; PAX8 reporter: 84; RAD54 branch: inactive

Results for C=CCn1c(NCc2ccc(OC)cc2)nc2ccccc21 ?
RAD52 anneal inh: inactive; FN deposition inh: inactive; PAX8 reporter: inactive; RAD54 branch: inactive

How did O=C(c1ccccc1F)N1CC(=O)N2[C@H](C1)[C@H](c1ccc(C#Cc3ccc(F)cc3)cc1)[C@@H]2CO do in these assays?
RAD52 anneal inh: inactive; PAX8 reporter: inactive

Results for CC=Cc1ccc2n(c1=O)C[C@H]1[C@H](CO)[C@@H](C(=O)NCCC)N(CC3CCCC3)[C@@H]21 (mixture of isomers) ?
RAD52 anneal inh: 99; PAX8 reporter: inactive; RAD54 branch: inactive

Results for CCOC(=O)C1(Cc2ccc(OC)cc2)CCN(C(=O)CN2CCCCC2=O)CC1 ?
RAD52 anneal inh: inactive; FN deposition inh: inactive; PAX8 reporter: 92

What do the screens show for `CCOc1ccccc1NS(=O)(=O)c1ccc(-c2cnc(C3CC3)o2)cc1`?
RAD52 anneal inh: inactive; FN deposition inh: inactive; PAX8 reporter: 76; RAD54 branch: inactive
